Legend:
[1] = melting temperature; fluorescence melt of hairpins on a sequencing array, two-state fit, raised by 9.35 °C to match UV melts; conditions: sodium 0.088 M
How it was run: (§1)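 Folding enthalpy and melting temperature were estimated with bootstrapped two-state fits and combined across four replicates by inverse-variance weighting, with fitted temperatures raised by 9.35 °C to match UV melts. The data were Cy3 fluorescence of library hairpins, with annealed Cy3 and quencher oligos, on a sequenced MiSeq flow cell in 50 mM Na-HEPES pH 8.0, 25 mM NaCl, imaged in 2.5 °C steps up to 60 °C and normalised to pre-quench Cy3 and control constructs.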

[2] = folding enthalpy; higher = less favourable; fluorescence melt of hairpins on a sequencing array, two-state fit; conditions: sodium 0.088 M
How it was run: as §1

Row | Sequence | Tm [1] | folding enthalpy [2]
1 | GGGAGGGGAAACCCTCTC (.(((((....))))).) | 52.2 °C | -20.2 kcal/mol
2 | GGGAGGGGAAACCTTCCC ((((.((....)).)))) | 50 °C | -25.1 kcal/mol
3 | GGGAGGGGAAACTCTCCC (((((.(....).))))) | 52 °C | -31.4 kcal/mol
4 | GGGAGTCGAAAGACCCC (((.(((....)))))) | 56.7 °C | -32.7 kcal/mol
5 | GGGAGTGGAAACACCCCC (((.(((....))).))) | 49.2 °C | -19 kcal/mol
6 | GGGATACGAAAGTAACCC (((.(((....))).))) | 51.7 °C | -31.1 kcal/mol
7 | GGGATAGCGAAAGCTCCC (((..(((....)))))) | 50.1 °C | -21.8 kcal/mol
8 | GGGATAGGAAACCATCCC (((((.(....).))))) | 43.3 °C | -30.9 kcal/mol
9 | GGGATCCGAAAGGAACCC (((.(((....))).))) | 56.7 °C | -46.3 kcal/mol
10 | GGGATCGAAAGATGACCC ((((((....)))..))) | 33.6 °C | -27.8 kcal/mol
11 | GGGATCGAAAGATTACCC ((((((....)))..))) | 32.4 °C | -17.4 kcal/mol
12 | GGGATCGGAAACAATCCC (((((.(....).))))) | 40.6 °C | -30.9 kcal/mol
13 | GGGATGAAAATCCC (((((....))))) | 56.5 °C | -28.8 kcal/mol
14 | GGGATGGGAAACCATTCC ((.((((....)))).)) | 50.2 °C | -31.1 kcal/mol
15 | GGGATGGGAAACCGTCTC (.((.((....)).)).) | 36.6 °C | -26.1 kcal/mol
16 | GGGATGTCGAAAGACCCC (((..(((....)))))) | 44.9 °C | -18.8 kcal/mol
17 | GGGATTGAAAAATCCC ((((((....)))))) | 55.8 °C | -43.6 kcal/mol
18 | GGGATTGCGAAAGCACCC (((..(((....)))))) | 41.2 °C | -14.5 kcal/mol
19 | GGGATTGGAAACAATTCC ((.((((....)))).)) | 46.5 °C | -34 kcal/mol
20 | GGGATTGGAAACGATCCC (((((.(....).))))) | 51.9 °C | -43.8 kcal/mol
21 | GGGATTTCGAAAGAACCC (((..(((....)))))) | 30.3 °C | -22.6 kcal/mol
22 | GGGCAACCGAAAGGTCCC (((..(((....)))))) | 44 °C | -16.3 kcal/mol
23 | GGGCAAGCGAAAGCTCCC (((..(((....)))))) | 44.6 °C | -19 kcal/mol

Row | Sequence | Tm [1] | folding enthalpy [2]
24 | GGGCAAGGAAACCTGCCC (((((.(....).))))) | 57.5 °C | -37.7 kcal/mol
25 | GGGCAAGGAAACTCGCCC ((((.((....)).)))) | 50.7 °C | -31.1 kcal/mol
26 | GGGCAAGGAAACTTGCTC (.(((((....))))).) | 52.7 °C | -27.9 kcal/mol
27 | GGGCACCGAAAGGTACCC (((.(((....))).))) | 56.7 °C | -35.1 kcal/mol
28 | GGGCACCGAAAGGTTCCC (((.(((....))).))) | 52.5 °C | -32.4 kcal/mol
29 | GGGCACGAAAGTGAACCC ((((((....)))..))) | 51.7 °C | -16.6 kcal/mol
30 | GGGCACGAAAGTGCACCC ((((((....)))..))) | 58.2 °C | -10.8 kcal/mol
31 | GGGCACGAAAGTGGTCCC ((((((....)))..))) | 52.5 °C | -17.5 kcal/mol
32 | GGGCACGAAAGTGTGCCC ((((((....)))..))) | 64.5 °C | -27.1 kcal/mol
33 | GGGCACGGAAACACGCCC ((((..(....)..)))) | 46.2 °C | -30.7 kcal/mol
34 | GGGCAGCGAAAGCTCCC (((.(((....)))))) | 57.3 °C | -20.3 kcal/mol
35 | GGGCATCGAAAGATCCCC (((.(((....))).))) | 48.9 °C | -19.4 kcal/mol
36 | GGGCATGGAAACATGCTC (.(((((....))))).) | 55.4 °C | -30.1 kcal/mol
37 | GGGCCAGGAAACTAGCCC ((((.((....)).)))) | 48.6 °C | -27.3 kcal/mol
38 | GGGCCCGAAAGGGATCCC ((((((....)))..))) | 56.6 °C | -14.9 kcal/mol
39 | GGGCCCGGAAACGAGCCC ((((.((....)).)))) | 57.5 °C | -47.5 kcal/mol
40 | GGGCCGCGAAAGCGCCCC (((.(((....))).))) | 68.8 °C | -12.4 kcal/mol
41 | GGGCCGGGAAACTGGCCC (((((.(....).))))) | 68.9 °C | -31.9 kcal/mol
42 | GGGCCTCCGAAAGGACCC (((..(((....)))))) | 50.1 °C | -21.2 kcal/mol
43 | GGGCCTGGAAACAGGCTC (.(((((....))))).) | 61.6 °C | -15.9 kcal/mol
44 | GGGCGAACGAAAGTTCCC (((..(((....)))))) | 45.2 °C | -15.4 kcal/mol
45 | GGGCGACGAAAGTCACCC (((.(((....))).))) | 61.8 °C | -43.3 kcal/mol
46 | GGGCGCACGAAAGTGCCC (((..(((....)))))) | 57 °C | -12.1 kcal/mol

Row | Sequence | Tm [1] | folding enthalpy [2]
47 | GGGCGCGAAAGCGAGCCC ((((((....)))..))) | 66.2 °C | -16.7 kcal/mol
48 | GGGCGCGAAAGCGATCCC ((((((....)))..))) | 58.5 °C | -14.3 kcal/mol
49 | GGGCGCGAAAGCGCACCC ((((((....)))..))) | 66.3 °C | -9.21 kcal/mol
50 | GGGCGCGAAAGCGGTCCC ((((((....)))..))) | 63.8 °C | -11.7 kcal/mol
51 | GGGCGGTCGAAAGACCCC (((..(((....)))))) | 53.9 °C | -15.3 kcal/mol
52 | GGGCGTCCGAAAGGACCC (((..(((....)))))) | 57.8 °C | -13.9 kcal/mol
53 | GGGCGTGGAAACACACCC (((.(((....))).))) | 51.8 °C | -40.7 kcal/mol
54 | GGGCGTGGAAACATGCCC ((((.((....)).)))) | 63.1 °C | -42.9 kcal/mol
55 | GGGCTACGAAAGTAACCC (((.(((....))).))) | 52 °C | -36.6 kcal/mol
56 | GGGCTACGAAAGTACCC (((.(((....)))))) | 49.6 °C | -34.9 kcal/mol
57 | GGGCTAGGAAACTGGTCC ((.(.((....)).).)) | 41 °C | -33.6 kcal/mol
58 | GGGCTCGAAAGAGAGCCC ((((((....)))..))) | 66.2 °C | -35.3 kcal/mol
59 | GGGCTCGAAAGAGCGCCC ((((((....)))..))) | 56.6 °C | -10.7 kcal/mol
60 | GGGCTCGAAAGAGTTCCC ((((((....)))..))) | 43.5 °C | -21 kcal/mol
61 | GGGCTCGGAAACAAGCCC (((((.(....).))))) | 51.4 °C | -28.1 kcal/mol
62 | GGGCTCGGAAACGAACCC (((.(((....))).))) | 51 °C | -46.9 kcal/mol
63 | GGGCTGCGAAAGCATCCC (((.(((....))).))) | 55.2 °C | -34.5 kcal/mol
64 | GGGCTGGCGAAAGCCCCC (((..(((....)))))) | 52.1 °C | -12.9 kcal/mol
65 | GGGCTTTCGAAAGAACCC (((..(((....)))))) | 35.7 °C | -40 kcal/mol
66 | GGGGAACGAAAGTTTCCC (((.(((....))).))) | 61.1 °C | -36.8 kcal/mol
67 | GGGGACCCGAAAGGGCCC (((..(((....)))))) | 62.3 °C | -16.4 kcal/mol
68 | GGGGACGAAAGTCATCCC ((((((....)))..))) | 45.6 °C | -12.6 kcal/mol

From the array DNA melting data of Ke et al. (doi:10.1101/2024.01.08.574731)
